Converted amounts (≈) assume the structure as drawn.
Tests used:
Format in all cases: functional
Moraxella catarrhalis [1] = experiment: Antimicrobial activity against drug-susceptible Moraxella catarrhalis 2 after 20 hrs by agar dilution method; conditions: Moraxella catarrhalis, 20 h; read-out: MIC
Summary of the method: (§1)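 Streptococci, H. influenzae and M. catarrhalis were precultured on blood agar plates. Suspensions of about 10⁶ CFU/ml were inoculated onto sensitivity disk agar supplemented with 5% horse blood and incubated at 37 °C for 20 h. MIC was read as the lowest drug concentration with no visible growth.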

Staphylococcus aureus [2] = experiment: Antimicrobial activity against Staphylococcus aureus 5 expressing inducible ermB after 20 hrs by agar dilution method; conditions: Staphylococcus aureus, 20 h; read-out: MIC
Summary of the method: (§2)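 Agar dilution MIC. S. aureus seed culture was grown in sensitivity test broth. Cell suspension (about 10⁶ CFU/ml) was inoculated onto sensitivity disk agar with 5% horse blood and incubated at 37 °C for 20 h. MIC was the lowest drug concentration that prevented visible growth.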

Streptococcus pyogenes [3] = experiment: Antimicrobial activity against Streptococcus pyogenes 2 constitutively expressing ermB after 20 hrs by agar dilution method; summary of the method: as §1
Moraxella catarrhalis [4] = experiment: Antimicrobial activity against drug-susceptible Moraxella catarrhalis 1 after 20 hrs by agar dilution method; conditions: Moraxella catarrhalis, 20 h; read-out: MIC; summary of the method: as §1
Streptococcus pneumoniae [5] = experiment: Antimicrobial activity against Streptococcus pneumoniae 5 constitutively expressing ermB/mefA after 20 hrs by agar dilution method; conditions: Streptococcus pneumoniae, 20 h; read-out: MIC; summary of the method: as §1
Staphylococcus aureus [6] = experiment: Antimicrobial activity against drug-susceptible Staphylococcus aureus 3 after 20 hrs by agar dilution method; conditions: Staphylococcus aureus, 20 h; read-out: MIC; summary of the method: as §2
Haemophilus influenzae [7] = experiment: Antimicrobial activity against drug-susceptible Haemophilus influenzae 4 after 20 hrs by agar dilution method; conditions: Haemophilus influenzae, 20 h; read-out: MIC; summary of the method: as §1
Haemophilus influenzae [8] = experiment: Antimicrobial activity against drug-susceptible Haemophilus influenzae 2 after 20 hrs by agar dilution method; conditions: Haemophilus influenzae, 20 h; read-out: MIC; summary of the method: as §1
Haemophilus influenzae [9] = experiment: Antimicrobial activity against drug-susceptible Haemophilus influenzae 3 after 20 hrs by agar dilution method; conditions: Haemophilus influenzae, 20 h; read-out: MIC; summary of the method: as §1
Streptococcus pneumoniae [10] = experiment: Antimicrobial activity against drug-susceptible Streptococcus pneumoniae DP1 Type1 after 20 hrs by agar dilution method; conditions: Streptococcus pneumoniae, 20 h; read-out: MIC; summary of the method: as §1
Staphylococcus aureus [11] = experiment: Antimicrobial activity against drug-susceptible Staphylococcus aureus 2 after 20 hrs by agar dilution method; conditions: Staphylococcus aureus, 20 h; read-out: MIC; summary of the method: as §2
Streptococcus pneumoniae [12] = experiment: Antimicrobial activity against Streptococcus pneumoniae 8 expressing inducible ermB after 20 hrs by agar dilution method; conditions: Streptococcus pneumoniae, 20 h; read-out: MIC; summary of the method: as §1
Streptococcus pyogenes [13] = experiment: Antimicrobial activity against drug-susceptible Streptococcus pyogenes 1 after 20 hrs by agar dilution method; conditions: Streptococcus pyogenes, 20 h; read-out: MIC; summary of the method: as §1
Staphylococcus aureus [14] = experiment: Antimicrobial activity against drug-susceptible Staphylococcus aureus 209P JC-1 after 20 hrs by agar dilution method; conditions: Staphylococcus aureus, 209P, 20 h; read-out: MIC; summary of the method: as §2
Streptococcus pneumoniae [15] = experiment: Antimicrobial activity against Streptococcus pneumoniae 9 expressing mefA after 20 hrs by agar dilution method; conditions: Streptococcus pneumoniae, 20 h; read-out: MIC; summary of the method: as §1
Haemophilus influenzae [16] = experiment: Antimicrobial activity against drug-susceptible Haemophilus influenzae 1 after 20 hrs by agar dilution method; conditions: Haemophilus influenzae, 20 h; read-out: MIC; summary of the method: as §1
Streptococcus pneumoniae [17] = experiment: Antimicrobial activity against drug-susceptible Streptococcus pneumoniae 3 after 20 hrs by agar dilution method; conditions: Streptococcus pneumoniae, 20 h; read-out: MIC; summary of the method: as §1
Staphylococcus aureus [18] = experiment: Antimicrobial activity against Staphylococcus aureus 6 expressing inducible ermB after 20 hrs by agar dilution method; summary of the method: as §2
Staphylococcus aureus [19] = experiment: Antimicrobial activity against Staphylococcus aureus 4 constitutively expressing ermA after 20 hrs by agar dilution method; summary of the method: as §2
Streptococcus pyogenes [20] = experiment: Antimicrobial activity against Streptococcus pyogenes 3 expressing mefA after 20 hrs by agar dilution method; conditions: Streptococcus pyogenes, 20 h; read-out: MIC; summary of the method: as §1
Streptococcus pneumoniae [21] = experiment: Antimicrobial activity against Streptococcus pneumoniae 6 constitutively expressing ermB after 20 hrs by agar dilution method; conditions: Streptococcus pneumoniae, 20 h; read-out: MIC; summary of the method: as §1
Streptococcus pneumoniae [22] = experiment: Antimicrobial activity against drug-susceptible Streptococcus pneumoniae 2 after 20 hrs by agar dilution method; conditions: Streptococcus pneumoniae, 20 h; read-out: MIC; summary of the method: as §1
Streptococcus pneumoniae [23] = experiment: Antimicrobial activity against Streptococcus pneumoniae 10 expressing mefA after 20 hrs by agar dilution method; conditions: Streptococcus pneumoniae, 20 h; read-out: MIC; summary of the method: as §1
Streptococcus pneumoniae [24] = experiment: Antimicrobial activity against Streptococcus pneumoniae 7 expressing inducible ermB after 20 hrs by agar dilution method; conditions: Streptococcus pneumoniae, 20 h; read-out: MIC; summary of the method: as §1
Streptococcus pneumoniae [25] = experiment: Antimicrobial activity against Streptococcus pneumoniae 4 constitutively expressing ermB after 20 hrs by agar dilution method; conditions: Streptococcus pneumoniae, 20 h; read-out: MIC; summary of the method: as §1

Structure (SMILES)	MIC (Moraxella catarrhalis [1])	MIC (Staphylococcus aureus [2])	MIC (Streptococcus pyogenes [3])	MIC (Moraxella catarrhalis [4])	MIC (Streptococcus pneumoniae [5])	MIC (Staphylococcus aureus [6])	MIC (Haemophilus influenzae [7])	MIC (Haemophilus influenzae [8])	MIC (Haemophilus influenzae [9])	MIC (Streptococcus pneumoniae [10])	MIC (Staphylococcus aureus [11])	MIC (Streptococcus pneumoniae [12])	MIC (Streptococcus pyogenes [13])	MIC (Staphylococcus aureus [14])	MIC (Streptococcus pneumoniae [15])	MIC (Haemophilus influenzae [16])	MIC (Streptococcus pneumoniae [17])	MIC (Staphylococcus aureus [18])	MIC (Staphylococcus aureus [19])	MIC (Streptococcus pyogenes [20])	also measured
CCOC(=O)[C@H]1[C@H](C)O[C@@H](O[C@H]2[C@H](N(C)C)[C@@H](O)[C@H](O[C@H]3[C@@H](CC=O)C[C@@H](C)[C@@H](O)CN(C)CC(/C=C\Cc4cnc5ccccc5c4)CCOC(=O)C[C@@H](OC(=O)CC)[C@@H]3OC)O[C@@H]2C)C[C@@]1(C)O (stereo not given in full)	2 µg/mL (≈ 2.03 µM)	0.25 µg/mL (≈ 0.253 µM)	> 64 µg/mL	2 µg/mL (≈ 2.03 µM)	> 64 µg/mL	0.25 µg/mL (≈ 0.253 µM)	16 µg/mL (≈ 16.2 µM)	8 µg/mL (≈ 8.11 µM)	16 µg/mL (≈ 16.2 µM)	0.06 µg/mL (≈ 0.0608 µM)	1 µg/mL (≈ 1.01 µM)	8 µg/mL (≈ 8.11 µM)	0.13 µg/mL (≈ 0.132 µM)	0.5 µg/mL (≈ 0.507 µM)	0.13 µg/mL (≈ 0.132 µM)	> 64 µg/mL	0.13 µg/mL (≈ 0.132 µM)	1 µg/mL (≈ 1.01 µM)	> 64 µg/mL	0.5 µg/mL (≈ 0.507 µM)	MIC (Streptococcus pneumoniae [21]): > 64 µg/mL; MIC (Streptococcus pneumoniae [22]): 0.25 µg/mL (≈ 0.253 µM); MIC (Streptococcus pneumoniae [23]): 0.13 µg/mL (≈ 0.132 µM); MIC (Streptococcus pneumoniae [24]): 8 µg/mL (≈ 8.11 µM); MIC (Streptococcus pneumoniae [25]): > 64 µg/mL
CCOC(=O)[C@H]1[C@H](C)O[C@@H](O[C@H]2[C@H](N(C)C)[C@@H](O)[C@H](O[C@H]3[C@@H](CC=O)C[C@@H](C)[C@@H](O)CN(C)CC(/C=C/Cc4cccc5cccnc45)CCOC(=O)C[C@@H](OC(=O)CC)[C@@H]3OC)O[C@@H]2C)C[C@]1(C)O (stereo not given in full)	2 µg/mL (≈ 2.03 µM)	0.25 µg/mL (≈ 0.253 µM)	> 128 µg/mL	1 µg/mL (≈ 1.01 µM)	128 µg/mL (≈ 130 µM)	0.25 µg/mL (≈ 0.253 µM)	8 µg/mL (≈ 8.11 µM)	2 µg/mL (≈ 2.03 µM)	8 µg/mL (≈ 8.11 µM)	0.015 µg/mL (≈ 0.0152 µM)	0.5 µg/mL (≈ 0.507 µM)	8 µg/mL (≈ 8.11 µM)	0.06 µg/mL (≈ 0.0608 µM)	0.25 µg/mL (≈ 0.253 µM)	0.03 µg/mL (≈ 0.0304 µM)	32 µg/mL (≈ 32.4 µM)	0.015 µg/mL (≈ 0.0152 µM)	0.5 µg/mL (≈ 0.507 µM)	> 128 µg/mL	0.25 µg/mL (≈ 0.253 µM)	MIC (Streptococcus pneumoniae [21]): 128 µg/mL (≈ 130 µM); MIC (Streptococcus pneumoniae [22]): 0.015 µg/mL (≈ 0.0152 µM); MIC (Streptococcus pneumoniae [23]): 0.03 µg/mL (≈ 0.0304 µM); MIC (Streptococcus pneumoniae [24]): 8 µg/mL (≈ 8.11 µM); MIC (Streptococcus pneumoniae [25]): 128 µg/mL (≈ 130 µM)
CCOC(=O)[C@H]1[C@H](C)O[C@@H](O[C@H]2[C@H](N(C)C)[C@@H](O)[C@H](O[C@H]3[C@@H](CC=O)C[C@@H](C)[C@@H](O)CN(C)CCC[C@@H](C/C=C/c4ccnc5ccccc45)OC(=O)C[C@@H](OC(=O)CC)[C@@H]3OC)O[C@@H]2C)C[C@@]1(C)O	4 µg/mL (≈ 4.06 µM)	0.25 µg/mL (≈ 0.253 µM)	> 128 µg/mL	2 µg/mL (≈ 2.03 µM)	> 128 µg/mL	0.25 µg/mL (≈ 0.253 µM)	16 µg/mL (≈ 16.2 µM)	8 µg/mL (≈ 8.11 µM)	16 µg/mL (≈ 16.2 µM)	0.13 µg/mL (≈ 0.132 µM)	1 µg/mL (≈ 1.01 µM)	32 µg/mL (≈ 32.4 µM)	0.25 µg/mL (≈ 0.253 µM)	0.5 µg/mL (≈ 0.507 µM)	0.13 µg/mL (≈ 0.132 µM)	64 µg/mL (≈ 64.9 µM)	0.06 µg/mL (≈ 0.0608 µM)	0.5 µg/mL (≈ 0.507 µM)	> 128 µg/mL	0.5 µg/mL (≈ 0.507 µM)	MIC (Streptococcus pneumoniae [21]): > 128 µg/mL; MIC (Streptococcus pneumoniae [22]): 0.13 µg/mL (≈ 0.132 µM); MIC (Streptococcus pneumoniae [23]): 0.13 µg/mL (≈ 0.132 µM); MIC (Streptococcus pneumoniae [24]): 32 µg/mL (≈ 32.4 µM); MIC (Streptococcus pneumoniae [25]): > 128 µg/mL
CCOC(=O)[C@H]1[C@H](C)O[C@@H](O[C@H]2[C@H](N(C)C)[C@@H](O)[C@H](O[C@H]3[C@@H](CC=O)C[C@@H](C)[C@@H](O)CN(C)CC(/C=C/Cc4cncc5ccccc45)CCOC(=O)C[C@@H](OC(=O)CC)[C@@H]3OC)O[C@@H]2C)C[C@@]1(C)O (stereo not given in full)	1 µg/mL (≈ 1.01 µM)	0.13 µg/mL (≈ 0.132 µM)	> 128 µg/mL	1 µg/mL (≈ 1.01 µM)	128 µg/mL (≈ 130 µM)	0.13 µg/mL (≈ 0.132 µM)	8 µg/mL (≈ 8.11 µM)	2 µg/mL (≈ 2.03 µM)	8 µg/mL (≈ 8.11 µM)	0.015 µg/mL (≈ 0.0152 µM)	0.5 µg/mL (≈ 0.507 µM)	8 µg/mL (≈ 8.11 µM)	0.03 µg/mL (≈ 0.0304 µM)	0.25 µg/mL (≈ 0.253 µM)	0.015 µg/mL (≈ 0.0152 µM)	32 µg/mL (≈ 32.4 µM)	0.015 µg/mL (≈ 0.0152 µM)	0.25 µg/mL (≈ 0.253 µM)	> 128 µg/mL	0.25 µg/mL (≈ 0.253 µM)	MIC (Streptococcus pneumoniae [21]): 128 µg/mL (≈ 130 µM); MIC (Streptococcus pneumoniae [22]): 0.03 µg/mL (≈ 0.0304 µM); MIC (Streptococcus pneumoniae [23]): 0.03 µg/mL (≈ 0.0304 µM); MIC (Streptococcus pneumoniae [24]): 8 µg/mL (≈ 8.11 µM); MIC (Streptococcus pneumoniae [25]): 128 µg/mL (≈ 130 µM)

Reference: ChEMBL document CHEMBL1151705, “Novel azalides derived from 16-membered macrolides. Part II: Isolation of the linear 9-formylcarboxylic acid and its sequential macrocyclization with an amino alcohol or an azidoamine” (2008)
